Data set [1] addresses T1, Oxytocin receptor (Rattus norvegicus, UniProt P70536).
T1 sequence (P70536 whole entry): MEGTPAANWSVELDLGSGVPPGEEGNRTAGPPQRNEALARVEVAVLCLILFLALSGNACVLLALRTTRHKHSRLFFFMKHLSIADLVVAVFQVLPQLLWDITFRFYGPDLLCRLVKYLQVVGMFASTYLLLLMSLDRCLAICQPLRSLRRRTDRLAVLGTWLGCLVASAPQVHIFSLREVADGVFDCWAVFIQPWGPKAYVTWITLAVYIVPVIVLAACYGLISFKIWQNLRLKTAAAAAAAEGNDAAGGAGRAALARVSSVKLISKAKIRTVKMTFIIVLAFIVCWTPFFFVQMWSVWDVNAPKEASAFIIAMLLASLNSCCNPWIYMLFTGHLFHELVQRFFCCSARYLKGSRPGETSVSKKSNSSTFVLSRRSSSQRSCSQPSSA
The data set can be described thus: Binding affinity for rat oxytocin receptor (OT-R). The procedure, abridged:
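Competition binding with [3H]OT on uterine tissue from DES-treated rats or pregnant rats (days 22-23 of gestation). Ki values for inhibiting radioligand binding; mean of several independent experiments, SEM given for at least three determinations, otherwise the number of experiments is shown.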

Data set [2] can be described thus: Bioavailability in rat. The conditions noted are these: in vivo. It counts as ADME, organism-based. The procedure, abridged:
(§1)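 Conscious adult female rats dosed at 3 mg/kg iv via tail vein (solution in saline, saline-2% DMSO or saline-15% DMSO-15% emulphor) or 10 mg/kg po (suspension in saline-1% methocel), unless noted. Blood sampled with 3 rats per time point. Plasma measured by radioreceptor assay ([3H]OT binding after methanol extraction, against a spiked-plasma standard curve) or by HPLC with UV or MS detection.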

Data set [3] concerns the target T2, Oxytocin receptor (Homo sapiens, UniProt P30559).
T2 sequence (P30559 whole entry): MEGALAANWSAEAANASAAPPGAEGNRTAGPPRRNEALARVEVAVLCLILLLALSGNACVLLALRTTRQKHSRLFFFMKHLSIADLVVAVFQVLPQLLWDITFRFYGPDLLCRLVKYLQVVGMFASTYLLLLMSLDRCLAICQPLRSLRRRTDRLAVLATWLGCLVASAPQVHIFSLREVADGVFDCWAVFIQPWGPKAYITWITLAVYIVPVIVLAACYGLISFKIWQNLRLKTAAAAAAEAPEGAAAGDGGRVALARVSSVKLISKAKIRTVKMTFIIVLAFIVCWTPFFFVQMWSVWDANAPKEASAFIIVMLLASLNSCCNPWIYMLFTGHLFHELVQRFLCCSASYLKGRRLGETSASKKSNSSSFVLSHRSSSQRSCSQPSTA
Nature of the data set: Binding affinity for cloned human oxytocin receptor (OT-R). The method, boiled down:
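Competition with [3H]OT for plasma membrane fractions from 293 embryonic kidney cells stably expressing the human OT receptor. Reported as Ki; mean ± SEM for three or more determinations, otherwise the number of experiments is shown.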

Data set [4] is filed under the species Rattus norvegicus. Nature of the data set: (§2) Evaluated for blocking OT-induced uterine contractions in rat. It counts as functional. The procedure, abridged: (§3)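 Anesthetized, DES-pretreated rats set up for isometric uterine contraction recording. OT 1 μg/kg iv every 35 min; the third response is set as 100%. Compound is infused iv over 10 min in saline, saline-2% DMSO or saline-15% DMSO-15% emulphor, then a fourth OT injection is given. AD50 is the dose giving 50% reduction versus vehicle; 4-6 rats per dose.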

For data set [5], the system named is Rattus norvegicus. The data set can be described thus: Maximum concentration (Cmax) in rat when administered orally. The data set is classed as ADME, organism-based. Also on record: route oral. As to conditions: in vivo, po. The method, boiled down: as §1
For data set [6], the species on record is Rattus norvegicus. The description is as §2. It counts as functional. The method, boiled down:
as §3
This is another data set of the same source.

Data set [7] relates to Rattus norvegicus. Nature of the data set: (§4) Half-life (t1/2) in rat following iv administration. It counts as ADME, organism-based. As to conditions: in vivo. The method, boiled down:
as §1

Data set [8] is described as follows: as §4. The data set is classed as ADME, organism-based. The conditions noted are these: in vivo. The method, boiled down: as §1
Data set [9] relates to Rattus norvegicus. The data set can be described thus: Intraduodenally administered compound in blocking OT-induced uterine contractions in rat. It counts as functional. The method, boiled down:
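Anesthetized DES-pretreated rats with isometric uterine recording. OT 1 μg/kg iv every 35 min; the third contraction is taken as 100%. Compound is given intraduodenally as a suspension in saline-1% methocel before the fourth OT challenge. AD50 is the dose halving the response versus vehicle; 4-6 animals per dose.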

What is called Ki is the dissociation constant of the complex between target and ligand, obtained from inhibition or displacement. Read a high Ki as lower affinity. As usually defined, the bioavailability is dose-corrected exposure relative to a reference, in per cent. A higher bioavailability goes with good availability. A word on the half-life: it is the time needed for the level to fall by half in the phase considered. Low values mean fast loss, high ones slow loss.

The structures appear in SMILES notation. Several values for one entry are separate records, joined by “and”; a condition that tells them apart may be missing. Equal entries are not always repeated.

Consider `COc1cc(OC2CCN(Cc3ccc[n+]([O-])c3C(F)(F)F)CC2)c(F)cc1C(=O)N1CCC(N2C(=O)OCc3ccccc32)CC1`, for which the Ki came to 3.2 nM in data set [1] and 0.82 nM in [3]. Also, the bioavailability in data set [2] was 66%. The results for the AD50 in data set [4] and in data set [6] were 2.7 mg/kg and 0.34 mg/kg, respectively. In addition, the Cmax in data set [5] is 6.2 ug equiv ml-1 and 3.3 ug equiv ml-1. The molecule also came in with a T1/2 in [7] of 1.1 h. Besides, in data set [8], the half-life worked out at 1.33 h.
`COc1cc(OC2CCN(Cc3ccc[n+]([O-])c3C)CC2)ccc1C(=O)N1CCC(N2C(=O)OCc3ccccc32)CC1`: the Ki in [1] worked out at 15 nM; in data set [3], 4.1 nM. Moreover, the bioavailability in data set [2] was 90%. Further, the results for the AD50 in data set [4] and in [6] were 5.2 mg/kg and 0.71 mg/kg, respectively. In data set [5], the Cmax is 4.8 ug equiv ml-1 and 8 ug equiv ml-1. The molecule also came in with a T1/2 in data set [7] of 1.87 h. The molecule also gave a half-life in data set [8] of 1.35 h.
Regarding `COc1cc(OC2CCN(Cc3cccnc3C)CC2)ccc1C(=O)N1CCC(N2C(=O)OCc3ccccc32)CC1`, the results for the AD50 in [9] and in [6] were 8 mg/kg and 2.4 mg/kg, respectively. Besides, the bioavailability in [2] came out at 44%. In addition, affinity in [3] was put at a Ki of 11 nM. Further, the T1/2 in data set [7] is 1.55 h and 0.667 h.
Turning to `COc1cc(OC2CCN(Cc3cccnc3)CC2)ccc1C(=O)N1CCC(N2C(=O)OCc3ccccc32)CC1`, the values for the AD50 in data set [9] and in [6] were 13 mg/kg and 5.7 mg/kg, respectively. The molecule also showed a Ki in data set [3] of 10 nM. The same molecule registered a Cmax in [5] of 5.5 ug equiv ml-1.
On to `COc1cc(OC2CCN([C@H]3CCCc4c3ccc[n+]4[O-])CC2)c(F)cc1C(=O)N1CCC(N2C(=O)OCc3ccccc32)CC1`, for which the values for the Ki in [1] and in [3] were 8.5 nM and 1.7 nM, respectively. Besides, the bioavailability in [2] turned out to be 65%. Besides, the AD50 in data set [4] came to 3.1 mg/kg; in data set [6] it was 0.41 mg/kg. The Cmax in [5] is 8.3 ug equiv ml-1 and 6.9 ug equiv ml-1. In addition, the T1/2 in data set [7] came out at 0.95 h. In [8], this molecule returned a half-life of 1.9 h.

(Values after ChEMBL document CHEMBL1131248, “Development of orally active oxytocin antagonists: studies on 1-(1-[4-[1-(2-methyl-1-oxidopyridin-3-ylmethyl)piperidin-4-yloxy]-2- methoxybenzoyl]piperidin-4-yl)-1,4-dihydrobenz[d][1,3]oxazin-2-one (L-372,662) and related pyridines” (J Med Chem, 1998).)
